For assay [1], the system named is HL-60. The experiment in a line: Antitumor activity against HL60 cells at 5 uM after 6 hrs by MTT assay. In kind it is functional, Homo sapiens. The procedure, abridged: (§1)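 HL-60 human acute promyelocytic leukemia cells exposed for 0–6 h at final 2.5, 5, 7.5 and 10 µM. Viability read by MTT (mitochondrial succinic dehydrogenase reduces dye to formazan). Growth rate expressed against formazan absorbance at 0 h set to 1.0. SD, n = 5. IC50 taken as median growth-inhibitory concentration at 3 h or 6 h.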
On the technique in general: Tetrazolium dyes change colour on reduction, which living cells bring about.

Assay [2] deals with HL-60. As to the kind of experiment: Antitumor activity against HL60 cells at 7.5 uM after 6 hrs by MTT assay. In kind it is functional, Homo sapiens. The procedure, abridged: as §1
The test system of assay [3] is HL-60. The experiment in a line: Antitumor activity against HL60 cells at 10 uM after 6 hrs by MTT assay. In kind it is functional, Homo sapiens. The essentials:
as §1

Assay [4] concerns HL-60. The experiment in a line: Antitumor activity against HL60 cells after 6 hrs by MTT assay. To be noted: Homo sapiens, HL-60, 6 h. In kind it is functional, cell-based. The essentials: as §1
For assay [5], the system named is HL-60. As to the kind of experiment: Antitumor activity against HL60 cells at 5 ug/ml after 4 hrs by MTT assay. In kind it is functional, Homo sapiens. The essentials: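 HL-60 cells given 5 µg/mL. Viability measured by MTT formazan absorbance after 4 h and expressed relative to the 0 h reading.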
Assay [6] relates to HL-60. The experiment in a line: Antitumor activity against HL60 cells after 3 hrs by MTT assay. Format: functional, cell-based. To be noted: Homo sapiens, HL-60, 3 h. The procedure, abridged:
as §1

The subject of assay [7] is HL-60. As to the kind of experiment: Induction of apoptosis in HL60 cells assessed as DNA fragmentation at 9 uM by agarose gel electrophoresis. In kind it is functional, cell-based. The conditions noted are these: Homo sapiens. The essentials:
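Apoptosis versus necrosis judged by oligonucleosomal DNA cleavage on agarose gel electrophoresis. HL-60 cells treated 6 h at 9 µM final. Controls were medium only, tamoxifen, ethanol and actinomycin D.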

Calls of active or inactive are those of the source. No cut-off for these calls is given here.

A word on the IC50: it is the concentration that gives 50% inhibition. Higher therefore signals a need for much substance. For the compound `CCC(=C(c1ccc(OCCN2CCCC2)cc1)c1ccc(OCCN2CCCC2)cc1)c1ccccc1`, the Activity in assay [1], in assay [2], in assay [3] and in assay [5] was more than 90% throughout. For the same compound, the results for the half-inhibitory concentration (IC50) in assay [4] and in assay [6] were 3 µM and 4 µM, respectively. Moreover, in assay [7], the outcome was Active.

On to `CCC(=C(c1ccc(OCCN2CCCCC2)cc1)c1ccc(OCCN2CCCCC2)cc1)c1ccccc1`, for which the Activity in assay [2] and in assay [3] was more than 80% each time. In addition, half-maximal inhibition in assay [4] (IC50) was put at 5 µM. For the same compound, in assay [7], the result was Active.

These data come from ChEMBL document CHEMBL1147890, “Synthesis of the new pseudo-symmetrical tamoxifen derivatives and their anti-tumor activity” (Bioorg Med Chem Lett, 2007).
